Among the data in ChEMBL document CHEMBL1142924, “N(6)-[(hetero)aryl/(cyclo)alkyl-carbamoyl-methoxy-phenyl]-(2-chloro)-5'-N-ethylcarboxamido-adenosines: the first example of adenosine-related structures with potent agonist activity at the human A(2B) adenosine receptor” (Bioorg Med Chem, 2007) are Ki, EC50 and Activity values, retold here.

The term Ki denotes a measure of affinity in units of concentration, obtained from inhibition or displacement. For orientation: EC50 means the concentration that produces a half-maximal response.

Experiment [1] concerns the target T1, Adenosine receptor A3 (Homo sapiens, UniProt P0DMS8).
T1 sequence (P0DMS8 whole entry): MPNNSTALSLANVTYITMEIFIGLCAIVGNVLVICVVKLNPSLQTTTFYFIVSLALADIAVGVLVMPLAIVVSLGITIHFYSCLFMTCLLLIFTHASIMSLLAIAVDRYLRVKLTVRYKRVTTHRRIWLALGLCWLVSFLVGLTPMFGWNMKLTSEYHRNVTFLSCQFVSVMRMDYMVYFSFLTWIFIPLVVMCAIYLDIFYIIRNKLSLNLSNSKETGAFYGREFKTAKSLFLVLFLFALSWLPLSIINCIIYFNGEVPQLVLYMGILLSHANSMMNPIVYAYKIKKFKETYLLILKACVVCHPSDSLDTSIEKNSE
Nature of the experiment: Displacement of [125I]ABMECA from human adenosine A3 receptor expressed in CHO cells. (In general: Loss of bound radioactivity is the signal in a displacement assay; it reports binding, not function.)

Experiment [2] concerns the target T2, Adenosine receptor A2b (Homo sapiens, UniProt P29275).
T2 sequence (P29275 whole entry): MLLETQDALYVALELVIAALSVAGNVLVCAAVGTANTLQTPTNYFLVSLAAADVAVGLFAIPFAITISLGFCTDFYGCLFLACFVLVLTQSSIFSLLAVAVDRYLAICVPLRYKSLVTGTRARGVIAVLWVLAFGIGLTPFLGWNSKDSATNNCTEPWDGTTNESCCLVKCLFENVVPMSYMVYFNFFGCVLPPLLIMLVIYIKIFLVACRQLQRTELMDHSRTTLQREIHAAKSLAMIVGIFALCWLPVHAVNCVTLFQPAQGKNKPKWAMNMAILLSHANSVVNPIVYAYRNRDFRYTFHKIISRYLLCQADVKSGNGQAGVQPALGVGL
Nature of the experiment: Agonist activity at human adenosine A2B receptor expressed in CHO cells assessed as stimulation of cAMP production. Type of experiment: functional, cell-based. Summed up:
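CHO cells stably expressing human A2B, grown in DMEM/F12 with 10% serum and G418, trypsinized and pelleted. 1 × 10⁶ cells/assay preincubated 10 min at 37 °C with adenosine deaminase 2 IU/mL and Ro 20-1724. Ligands at 1 nM–10 µM added for 5 min, stopped with cold 6% TCA, ether-extracted. cAMP read by [³H]cAMP competition protein binding. EC50 from sigmoid non-linear regression; 3–4 experiments in duplicate.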
For orientation: Cyclic AMP is a second messenger, typically raised through Gs and lowered through Gi signalling.

The target in experiment [3] is T3, Adenosine receptor A1 (Homo sapiens, UniProt P30542).
T3 sequence (P30542 whole entry): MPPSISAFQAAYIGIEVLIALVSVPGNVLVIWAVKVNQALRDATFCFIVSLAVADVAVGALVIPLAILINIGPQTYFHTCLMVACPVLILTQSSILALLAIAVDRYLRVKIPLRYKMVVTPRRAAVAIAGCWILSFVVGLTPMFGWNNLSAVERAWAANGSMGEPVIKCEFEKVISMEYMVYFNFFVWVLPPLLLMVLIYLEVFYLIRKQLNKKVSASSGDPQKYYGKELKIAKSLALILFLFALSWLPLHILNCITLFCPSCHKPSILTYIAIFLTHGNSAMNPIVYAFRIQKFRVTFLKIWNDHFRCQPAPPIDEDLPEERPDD
The experiment is described as follows: Displacement of [3H]CHA from human adenosine A1 receptor expressed in CHO cells. Type of experiment: cell-based. In a few lines: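 Human A1 in CHO cell membranes, pretreated with adenosine deaminase 2 IU/mL for 30 min at 37 °C. 50 µg protein per assay incubated with 1 nM [³H]CHA and 6–8 agonist concentrations in 50 mM Tris-HCl pH 7.4 for 150 min at 25 °C. Nonspecific binding defined by 10 µM CHA. Separated by GF/B filtration, counted by scintillation. Ki from IC50 via Cheng–Prusoff.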

In experiment [4] the target is Adenosine receptor A2a (Homo sapiens, UniProt P29274). The experiment is described as follows: Displacement of [3H]CGS-21680 from human adenosine A2A receptor expressed in CHO cells. Type of experiment: cell-based. The arrangement: concentration or dose not given beside the values.
Sequence of Adenosine receptor A2a (P29274 whole entry): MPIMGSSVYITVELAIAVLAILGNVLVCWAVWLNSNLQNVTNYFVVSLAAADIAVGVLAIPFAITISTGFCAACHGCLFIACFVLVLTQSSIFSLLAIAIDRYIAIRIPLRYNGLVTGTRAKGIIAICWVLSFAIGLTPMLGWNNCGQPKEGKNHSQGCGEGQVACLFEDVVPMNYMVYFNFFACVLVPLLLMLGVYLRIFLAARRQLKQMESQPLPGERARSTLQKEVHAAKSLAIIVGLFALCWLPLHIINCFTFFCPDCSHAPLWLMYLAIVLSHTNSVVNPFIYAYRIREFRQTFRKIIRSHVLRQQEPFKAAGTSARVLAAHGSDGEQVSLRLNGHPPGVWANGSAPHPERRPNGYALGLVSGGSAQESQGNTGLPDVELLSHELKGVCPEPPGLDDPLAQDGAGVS

Structures are written as SMILES. Bounds are passed on as bounds.

Turning to `CCNC(=O)[C@H]1O[C@@H](n2cnc3c(Nc4ccc(OCC(=O)Nc5ccccc5)cc4)nc(Cl)nc32)[C@H](O)[C@@H]1O`, the Ki was 0.107 µM in experiment [1], 0.0305 µM in experiment [3] and > 1 µM in experiment [4]. For the same molecule, the EC50 in experiment [2] was 0.0426 µM. Further, the Activity in experiment [4] is 36%.
In the same order, the values of `CCNC(=O)[C@H]1O[C@@H](n2cnc3c(Nc4ccc(OCC(=O)NCc5ccccc5)cc4)nc(Cl)nc32)[C@H](O)[C@@H]1O` are 0.0757 µM, 0.0226 µM, > 1 µM, 0.175 µM and 49%.
The like results for `CCNC(=O)[C@H]1O[C@@H](n2cnc3c(Nc4ccc(OCC(=O)Nc5ccccc5C(F)(F)F)cc4)ncnc32)[C@H](O)[C@@H]1O` were, in that order, 0.115 µM, 0.0316 µM, > 1 µM, 0.107 µM and 1%.
As for `CCNC(=O)[C@H]1O[C@@H](n2cnc3c(Nc4ccc(OCC(=O)Nc5ccc(OC)c(OC)c5)cc4)ncnc32)[C@H](O)[C@@H]1O`, the Ki in experiment [1] was 0.0532 µM; in experiment [3] it was 0.0077 µM; in experiment [4], > 1 µM. Besides, the EC50 in experiment [2] is 0.0454 µM. The molecule further displayed an Activity in experiment [4] of 30%.
In the same order, the values of `CCNC(=O)[C@H]1O[C@@H](n2cnc3c(Nc4ccc(OCC(=O)NC5CCCCC5)cc4)ncnc32)[C@H](O)[C@@H]1O` are 0.0725 µM, 0.0162 µM, > 1 µM, 0.315 µM and 40%.
With `CCNC(=O)[C@H]1O[C@@H](n2cnc3c(Nc4ccc(OCC(=O)Nc5ccc(OC)cc5)cc4)ncnc32)[C@H](O)[C@@H]1O`, the Ki in experiment [1] was 0.0253 µM; in experiment [3], 0.0047 µM; in experiment [4] it was > 1 µM. Moreover, the EC50 in experiment [2] came out at 0.0324 µM. In addition, the Activity in experiment [4] stood at 42%.
With `CCNC(=O)[C@H]1O[C@@H](n2cnc3c(Nc4ccc(OCC(=O)Nc5ccc(F)cc5)cc4)ncnc32)[C@H](O)[C@@H]1O`, the figures for the Ki in experiment [1], in experiment [3] and in experiment [4] were 0.0723 µM, 0.0023 µM and > 1 µM, respectively. In experiment [2], the EC50 came to 0.0152 µM. Also, in experiment [4], the Activity worked out at 48%.
In the same order, the values of `CCNC(=O)[C@H]1O[C@@H](n2cnc3c(Nc4ccc(OCC(=O)NCc5ccccc5)cc4)ncnc32)[C@H](O)[C@@H]1O` are 0.0827 µM, 0.0204 µM, > 1 µM, 0.15 µM and 49%.
The like results for `CCNC(=O)[C@H]1O[C@@H](n2cnc3c(Nc4ccc(OCC(=O)Nc5ccncc5)cc4)ncnc32)[C@H](O)[C@@H]1O` were, in that order, 0.0423 µM, 0.0112 µM, > 1 µM, 0.0323 µM and 37%.
With `CCNC(=O)[C@H]1O[C@@H](n2cnc3c(Nc4ccc(OCC(=O)NC5CCCCC5)cc4)nc(Cl)nc32)[C@H](O)[C@@H]1O`, the Ki in experiment [1] was 0.0958 µM; in experiment [3], 0.0308 µM; in experiment [4], > 1 µM. Besides, in experiment [2], the EC50 amounted to 0.302 µM. Besides, in experiment [4], the Activity was 46%.
The like results for `CCNC(=O)[C@H]1O[C@@H](n2cnc3c(Nc4ccc(OCC(=O)Nc5cc(OC)cc(OC)c5)cc4)ncnc32)[C@H](O)[C@@H]1O` were, in that order, 0.0786 µM, 0.0153 µM, > 1 µM, 0.0536 µM and 13%.
In the same order, the values of `CCNC(=O)[C@H]1O[C@@H](n2cnc3c(Nc4ccc(OCC(=O)NCc5ccc(OC)cc5)cc4)ncnc32)[C@H](O)[C@@H]1O` are 0.0654 µM, 0.0283 µM, > 1 µM, 0.24 µM and 1%.
`CCNC(=O)[C@H]1O[C@@H](n2cnc3c(Nc4ccc(OCC(=O)Nc5ccc(OC)cc5)cc4)nc(Cl)nc32)[C@H](O)[C@@H]1O`: the Ki in experiment [1] was 0.101 µM; in experiment [3] it was 0.0504 µM; in experiment [4], > 1 µM. The EC50 in experiment [2] was 0.36 µM. This molecule showed an Activity in experiment [4] of 27%.
In the same order, the values of `CCNC(=O)[C@H]1O[C@@H](n2cnc3c(Nc4ccc(OCC(=O)Nc5ccccc5)cc4)ncnc32)[C@H](O)[C@@H]1O` are 0.0384 µM, 0.0085 µM, > 1 µM, 0.0073 µM and 45%.
For the molecule `CCNC(=O)[C@H]1O[C@@H](n2cnc3c(Nc4ccc(OCC(=O)Nc5ccc6c(c5)OCO6)cc4)ncnc32)[C@H](O)[C@@H]1O`, the Ki in experiment [1] is 0.0814 µM; in experiment [3], 0.0084 µM; in experiment [4], > 1 µM. Besides, the EC50 in experiment [2] stood at 0.0355 µM. The same molecule yielded an Activity in experiment [4] of 5%.
`CCNC(=O)[C@H]1O[C@@H](n2cnc3c(Nc4ccc(OCC(=O)Nc5ccc(Br)cc5)cc4)ncnc32)[C@H](O)[C@@H]1O`: the Ki in experiment [1] is 0.0364 µM; in experiment [3] it was 0.0035 µM; in experiment [4], > 1 µM. In experiment [2], the EC50 came to 0.0105 µM. Also, the Activity in experiment [4] is 26%.
In the same order, the values of `CCNC(=O)[C@H]1O[C@@H](n2cnc3c(Nc4ccc(OCC(=O)Nc5ccc(C(C)(C)C)cc5)cc4)ncnc32)[C@H](O)[C@@H]1O` are 0.0402 µM, 0.0186 µM, > 1 µM, 0.0164 µM and 1%.
The like results for `CCNC(=O)[C@H]1O[C@@H](n2cnc3c(Nc4ccc(OCC(=O)Nc5ccc(I)cc5)cc4)ncnc32)[C@H](O)[C@@H]1O` were, in that order, 0.0852 µM, 0.0052 µM, > 1 µM, 0.0302 µM and 28%.
The like results for `CCNC(=O)[C@H]1O[C@@H](n2cnc3c(Nc4ccc(OCC(=O)Nc5ccc(Cl)cc5)cc4)ncnc32)[C@H](O)[C@@H]1O` were, in that order, 0.0342 µM, 0.0031 µM, > 1 µM, 0.0123 µM and 35%.
For the molecule `CCNC(=O)[C@H]1O[C@@H](n2cnc3c(Nc4ccc(OCC(=O)Nc5ccc(N6CCOCC6)cc5)cc4)ncnc32)[C@H](O)[C@@H]1O`, the Ki in experiment [1] was 0.32 µM; in experiment [3], 0.0775 µM; in experiment [4], > 1 µM. Also, the 50% effective concentration (EC50) in experiment [2] worked out at 0.3 µM. Besides, the Activity in experiment [4] stood at 1%.
